Experimental data taken from ChEMBL document CHEMBL3352586, “Pyridyl benzamides as a novel class of potent inhibitors for the kinetoplastid Trypanosoma brucei” (J Med Chem, 2014).
Values after ≈ are worked out from the molar mass of the structure shown.

Tests used:
[1] = system: Trypanosoma brucei brucei; test: Antimicrobial activity against bloodstream form of Trypanosoma brucei brucei 427 at 10 uM after 48 hrs by alamar blue assay; format: functional; conditions: Trypanosoma brucei, 427, 48 h
[2] = Kinetic solubility of the compound at 10 mg/ml at pH 6.5 by nephelometry; format: physicochemical; conditions: buffer, read-out: Kinetic_solubility
Method in brief: (§1)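 Kinetic solubility was read by nephelometry at pH 2 and pH 6.5 and reported as μg/mL ranges.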

[3] = Partition coefficient, log D of the compound at pH 7.4 by HPLC method; format: physicochemical; conditions: octanol/water
Method in brief: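 Distribution coefficient at pH 7.4 was measured chromatographically.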

[4] = Plasma protein binding in human […] by chromatographic method; format: ADME, cell-free; conditions: read-out: PPB (converted)
Method in brief: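 Human plasma protein binding was estimated by a chromatographic method.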

[5] = Kinetic solubility of the compound at 10 mg/ml at pH 2 by nephelometry; format: physicochemical; conditions: buffer, read-out: Kinetic_solubility; method in brief: as §1
[6] = system: Liver microsome; test: Intrinsic clearance in human liver microsomes at 1 uM after 60 mins by LC-MS analysis; format: ADME; conditions: 1 h
Method in brief: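 In vitro intrinsic clearance was measured in human liver microsomes and expressed per mg protein. A hepatic extraction ratio (E_H) was predicted from the in vitro data.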

[7] = system: Trypanosoma brucei brucei; test: Antimicrobial activity against bloodstream form of Trypanosoma brucei brucei 427 after 48 hrs by alamar blue assay; format: functional, organism-based; conditions: Trypanosoma brucei, 427, 48 h
[8] = Selectivity index, ratio of IC50 for HEK293 cells to IC50 for Trypanosoma brucei brucei 427; format: toxicity, cell-based; conditions: human, read-out: Ratio IC50

SMILES: Cc1ccccc1C(=O)Nc1ccccc1
- inhibition at 10 µM [1]: < 10%

SMILES: Cc1cc(NC(=O)c2ccccc2C)no1
- inhibition at 10 µM [1]: < 10%

SMILES: Cc1ccccc1NC(=O)c1ccccn1
- inhibition at 10 µM [1]: < 10%

SMILES: Cc1ccccc1C(=O)Nc1ccc(Cl)cn1
- inhibition at 10 µM [1]: < 10%

SMILES: Cc1ccccc1C(=O)Nc1nncs1
- inhibition at 10 µM [1]: < 10%

SMILES: Cc1ccccc1C(=O)Nc1ccc(Br)cn1
- inhibition at 10 µM [1]: < 10%

SMILES: Cc1ccccc1C(=O)Nc1ccc(Br)c(C)n1
- inhibition at 10 µM [1]: < 10%

SMILES: Cc1ccccc1C(=O)Nc1nc[nH]n1
- inhibition at 10 µM [1]: < 10%

SMILES: O=C(Nc1ccccn1)c1ccccc1-c1ccccc1
- inhibition at 10 µM [1]: < 10%

SMILES: Cc1ccccc1C(=O)Nc1cccnn1
- inhibition at 10 µM [1]: < 10%

SMILES: Cc1ccccc1C(=O)Nc1ccc(C#CCC(C)C)cn1
- inhibition at 10 µM [1]: 12%

SMILES: CCC/C=C/c1ccc(NC(=O)c2ccccc2C)nc1
- inhibition at 10 µM [1]: 19%

SMILES: Cc1ccccc1C(=O)Nc1ccc(-c2ccccc2)cn1
- inhibition at 10 µM [1]: 11%

SMILES: Cc1ccccc1C(=O)Nc1cccc(OCC(C)C)n1
- inhibition at 10 µM [1]: < 10%

SMILES: CCCCN(C(=O)c1ccccc1C)c1ccccn1
- inhibition at 10 µM [1]: 11%

SMILES: CCCCCN(C(=O)c1ccccc1C)c1ccccn1
- inhibition at 10 µM [1]: 17%

SMILES: O=C(Nc1ccccn1)c1ccccc1I
- inhibition at 10 µM [1]: 38%

SMILES: O=C(Nc1ccccn1)c1ccccc1C(F)(F)F
- inhibition at 10 µM [1]: < 10%

SMILES: COc1cccnc1NC(=O)c1ccccc1C
- inhibition at 10 µM [1]: < 10%

SMILES: Cc1ccccc1C(=O)Nc1ncccc1C
- inhibition at 10 µM [1]: 34%

SMILES: Cc1ccccc1C(=O)Nc1ncccc1F
- inhibition at 10 µM [1]: < 10%

SMILES: Cc1ccccc1C(=O)Nc1ncccn1
- inhibition at 10 µM [1]: < 10%
- solubility kinetic [2]: 6.3 µg/mL (≈ 29.5 µM)
- logD [3]: 3.9
- fraction unbound [4]: 0.024
- solubility kinetic [5]: 6.3 µg/mL (≈ 29.5 µM)

SMILES: Cc1ccccc1C(=O)Nc1cc(C#N)ccn1
- CLint [6]: 82 µL/min/mg
- IC50 [7]: 2300 nM
- solubility kinetic [2]: 25 µg/mL (≈ 105 µM)
- logD [3]: 2.8
- fraction unbound [4]: 0.359
- solubility kinetic [5]: 50 µg/mL (≈ 211 µM)

SMILES: Cc1ccccc1C(=O)Nc1cnccn1
- inhibition at 10 µM [1]: 35%

SMILES: Cc1ccccc1C(=O)Nc1cc(Br)ccn1
- selectivity ratio [8]: > 41
- IC50 [7]: 1800 nM

SMILES: Cc1ccccc1C(=O)Nc1cc(F)ccn1
- selectivity ratio [8]: 168
- IC50 [7]: 510 nM

SMILES: Cc1ccccc1C(=O)Nc1cc(C#CCC(C)C)ccn1
- selectivity ratio [8]: > 53
- IC50 [7]: 1100 nM

SMILES: COc1ccc(NC(=O)c2ccccc2C)nc1
- CLint [6]: 23 µL/min/mg
- selectivity ratio [8]: > 22
- IC50 [7]: 3800 nM
- solubility kinetic [2]: 12.5 µg/mL (≈ 51.6 µM)
- logD [3]: 2.5
- fraction unbound [4]: 0.399
- solubility kinetic [5]: > 100 µg/mL

SMILES: Cc1ccc(NC(=O)c2ccccc2C)nc1
- inhibition at 10 µM [1]: < 10%

SMILES: Cc1ccccc1C(=O)Nc1ccncn1
- inhibition at 10 µM [1]: < 10%

SMILES: Cc1ccccc1C(=O)Nc1ccc(C#N)cn1
- inhibition at 10 µM [1]: < 10%
- solubility kinetic [2]: 6.3 µg/mL (≈ 26.6 µM)
- logD [3]: 3.9
- fraction unbound [4]: 0.025
- solubility kinetic [5]: 6.3 µg/mL (≈ 26.6 µM)

SMILES: COc1cccc(NC(=O)c2ccccc2C)n1
- inhibition at 10 µM [1]: < 10%

SMILES: Cc1cccc(NC(=O)c2ccccc2C)n1
- inhibition at 10 µM [1]: < 10%

SMILES: Cc1ccccc1C(=O)Nc1cccc(F)n1
- CLint [6]: 191 µL/min/mg
- inhibition at 10 µM [1]: < 10%
- solubility kinetic [2]: > 100 µg/mL
- logD [3]: 3
- fraction unbound [4]: 0.33
- solubility kinetic [5]: > 100 µg/mL

SMILES: Cc1ccccc1C(=O)Nc1cccc(C#N)n1
- inhibition at 10 µM [1]: 11%

SMILES: Cc1ccccc1C(=O)Nc1cccc(Cl)n1
- inhibition at 10 µM [1]: < 10%

SMILES: Cc1ccccc1C(=O)Nc1cccc(Br)n1
- inhibition at 10 µM [1]: < 10%

SMILES: Cc1ccccc1C(=O)Nc1cccc(-c2ccccc2)n1
- inhibition at 10 µM [1]: 33%

SMILES: Cc1ccccc1C(=O)Nc1cccc(C#CCC(C)C)n1
- inhibition at 10 µM [1]: < 10%

SMILES: CCC/C=C/c1cccc(NC(=O)c2ccccc2C)n1
- selectivity ratio [8]: > 3
- IC50 [7]: 6000 nM

SMILES: Cc1ccccc1C(=O)Nc1cccc(C#Cc2ccccc2)n1
- inhibition at 10 µM [1]: < 10%

SMILES: Cc1ccccc1C(=O)Nc1cccc(O)n1
- inhibition at 10 µM [1]: < 10%

SMILES: Cc1ccccc1C(=O)Nc1cccc(N)n1
- selectivity ratio [8]: > 19
- IC50 [7]: 4600 nM

SMILES: Cc1ccccc1C(=O)Nc1ccccc1C#N
- inhibition at 10 µM [1]: < 10%

SMILES: Cc1ccccc1C(=O)Nc1ccon1
- inhibition at 10 µM [1]: < 10%

SMILES: Cc1ccccc1C(=O)Nc1ncco1
- inhibition at 10 µM [1]: < 10%

SMILES: Cc1ccccc1C(=O)Nc1cc[nH]n1
- inhibition at 10 µM [1]: < 10%

SMILES: Cc1ccccc1C(=O)Nc1ncns1
- inhibition at 10 µM [1]: < 10%

SMILES: Cc1ccccc1C(=O)Nc1ccsc1
- inhibition at 10 µM [1]: < 10%

SMILES: Cc1ccccc1C(=O)N(C)c1ccccn1
- inhibition at 10 µM [1]: 18%

SMILES: CCc1ccccc1C(=O)Nc1ccccn1
- selectivity ratio [8]: 30
- IC50 [7]: 2740 nM

SMILES: O=C(Nc1ccccn1)c1ccccc1F
- inhibition at 10 µM [1]: 35%

SMILES: O=C(Nc1ccccn1)c1ccccc1Cl
- inhibition at 10 µM [1]: 44%

SMILES: O=C(Nc1ccccn1)c1ccccc1OC(F)(F)F
- inhibition at 10 µM [1]: 13%

SMILES: O=C(Nc1ccccn1)c1cccc(F)c1
- selectivity ratio [8]: 11
- IC50 [7]: 7330 nM

SMILES: Cc1c(Cl)cccc1C(=O)Nc1ccccn1
- selectivity ratio [8]: 132
- IC50 [7]: 630 nM

SMILES: Cc1c(Br)cccc1C(=O)Nc1ccccn1
- selectivity ratio [8]: 15
- IC50 [7]: 5700 nM

SMILES: Cc1cccc(C(=O)Nc2ccccn2)c1C
- selectivity ratio [8]: 24
- IC50 [7]: 3500 nM

SMILES: COc1cccc(C(=O)Nc2ccccn2)c1C
- inhibition at 10 µM [1]: 10%

SMILES: Cc1ncccc1C(=O)Nc1ccccn1
- inhibition at 10 µM [1]: 21%

SMILES: Cc1cc(F)ccc1C(=O)Nc1ccccn1
- selectivity ratio [8]: 44
- IC50 [7]: 1900 nM

SMILES: Cc1cc(Cl)ccc1C(=O)Nc1ccccn1
- selectivity ratio [8]: 76
- IC50 [7]: 1100 nM

SMILES: COc1ccc(C(=O)Nc2ccccn2)c(C)c1
- inhibition at 10 µM [1]: < 10%

SMILES: CCC/C=C/c1ccc(C(=O)Nc2ccccn2)c(C)c1
- inhibition at 10 µM [1]: 24%

SMILES: Cc1cc(-c2ccccc2)ccc1C(=O)Nc1ccccn1
- inhibition at 10 µM [1]: < 10%

SMILES: Cc1ccc(F)cc1C(=O)Nc1ccccn1
- inhibition at 10 µM [1]: < 10%

SMILES: Cc1ccc(Br)cc1C(=O)Nc1ccccn1
- inhibition at 10 µM [1]: < 10%

SMILES: Cc1ccc(C)c(C(=O)Nc2ccccn2)c1
- inhibition at 10 µM [1]: 22%

SMILES: COc1ccc(C)c(C(=O)Nc2ccccn2)c1
- inhibition at 10 µM [1]: < 10%

SMILES: Cc1ccncc1C(=O)Nc1ccccn1
- inhibition at 10 µM [1]: < 10%

SMILES: Cc1cccc(C)c1C(=O)Nc1ccccn1
- inhibition at 10 µM [1]: < 10%

SMILES: Cc1cccc(F)c1C(=O)Nc1ccccn1
- inhibition at 10 µM [1]: 45%

SMILES: Cc1cccnc1C(=O)Nc1ccccn1
- inhibition at 10 µM [1]: 12%

SMILES: Cc1ccnc(NC(=O)c2cccc(F)c2C)c1
- CLint [6]: 237 µL/min/mg
- selectivity ratio [8]: 100
- IC50 [7]: 830 nM
- solubility kinetic [2]: 25 µg/mL (≈ 102 µM)
- logD [3]: 3.5
- fraction unbound [4]: 0.276
- solubility kinetic [5]: > 100 µg/mL

SMILES: Cc1c(C(=O)Nc2cc(Cl)ccn2)ccc(F)c1F
- selectivity ratio [8]: 160
- IC50 [7]: 530 nM

SMILES: Cc1c(F)cccc1C(=O)Nc1cc(F)ccn1
- selectivity ratio [8]: 851
- IC50 [7]: 100 nM

SMILES: Cc1c(C(=O)Nc2cc(F)ccn2)ccc(F)c1F
- selectivity ratio [8]: 450
- IC50 [7]: 190 nM

SMILES: COc1ccc(NC(=O)c2cccc(F)c2C)nc1
- selectivity ratio [8]: 4
- IC50 [7]: 2300 nM

SMILES: COc1ccc(NC(=O)c2ccc(F)cc2C)nc1
- selectivity ratio [8]: 32
- IC50 [7]: 2600 nM

SMILES: O=C(Nc1ccccn1)c1ccccc1
- selectivity ratio [8]: 9.2
- IC50 [7]: 9070 nM

SMILES: O=C(Nc1ccc2ccccc2n1)c1ccccc1-c1ccccc1
- inhibition at 10 µM [1]: 53%

SMILES: Cc1ccc(NC(=O)c2cc(S(=O)(=O)NC(C)(C)C)ccc2C)nc1
- inhibition at 10 µM [1]: 12%
